We go through 33 molecules from ChEMBL document CHEMBL1126322, “Renin inhibitors containing alpha-heteroatom amino acids as P2 residues” (J Med Chem, 1992).

Assay [1] can be described thus: Inhibitory activity against monkey renin in vitro.
The target of another assay is T1, Cathepsin D (Bos taurus, UniProt P80209).
T1 sequence (P80209 whole entry): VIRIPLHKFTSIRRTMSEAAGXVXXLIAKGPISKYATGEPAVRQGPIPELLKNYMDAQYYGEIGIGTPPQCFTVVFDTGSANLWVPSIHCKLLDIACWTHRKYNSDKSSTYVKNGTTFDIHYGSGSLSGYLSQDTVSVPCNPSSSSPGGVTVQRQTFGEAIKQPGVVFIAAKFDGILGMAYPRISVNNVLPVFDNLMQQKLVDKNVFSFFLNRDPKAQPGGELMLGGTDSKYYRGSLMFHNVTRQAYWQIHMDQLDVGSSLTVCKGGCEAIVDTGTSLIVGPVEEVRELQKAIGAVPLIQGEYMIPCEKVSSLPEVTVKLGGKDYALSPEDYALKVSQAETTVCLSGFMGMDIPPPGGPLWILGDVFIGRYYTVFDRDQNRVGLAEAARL
In words: Inhibitory activity against bovine cathepsin D. In a few lines: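 Bovine cathepsin D activity measured in duplicate as hydrolysis of bovine hemoglobin at pH 3.2 and 37 °C, read as net absorbance at 280 nm. Percent inhibition at six inhibitor concentrations; IC50 by nonlinear regression.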

The species entered for another assay is Bos taurus. In words: Selectivity ratio towards cathepsin D over renin. The method in brief:
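Ratio of cathepsin D IC50 to monkey plasma renin IC50. […] Cathepsin D IC50 from bovine hemoglobin hydrolysis at pH 3.2, 37 °C, A280.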

The subject of assay [2] is Monkey. As to the kind of experiment: Effect of compound on blood pressure in conscious, salt-depleted, normotensive, cynomolgus monkeys after oral administration of 30 mg/kg dose at 1 hour. It counts as functional, Cercopithecidae.
For assay [3], the system named is Monkey. In words: Effect of compound on blood pressure in conscious, salt-depleted, normotensive, cynomolgus monkeys after oral administration of 30 mg/kg dose at 3 hours. The class given is functional, Cercopithecidae.
The test system of assay [4] is Monkey. As to the kind of experiment: Effect of compound on blood pressure in conscious, salt-depleted, normotensive, cynomolgus monkeys after oral administration of 30 mg/kg dose at 2 hours. It counts as functional, Cercopithecidae.

Structures are written as SMILES. Where only a bound is given, the exact number is not on record here.

By IC50 is commonly meant the concentration at which inhibition is half-maximal. Take `C#CCOC(NC(=O)[C@H](Cc1ccccc1)NS(=O)(=O)N1CCOCC1)C(=O)N[C@@H](CC1CCCCC1)[C@@H](O)[C@@H](O)CC(C)C` (stereo partly specified): the IC50 in assay [1] amounted to 0.52 nM; on Cathepsin D it was 80.1 nM. Moreover, the Selectivity in the assay filed under Bos taurus amounted to 154. Turning to `CC[C@H](C)CNC(=O)C[C@H](O)[C@H](CC(C)C)NC(=O)C(N)NC(=O)C(Cc1cccc2ccccc12)Cc1cccc2ccccc12` (stereo in doubt; 31), in assay [1], the IC50 was greater than 1000 nM. Turning to `CC(C)C[C@H](O)[C@H](O)[C@H](CC1CCCCC1)NC(=O)C(NC(=O)[C@H](Cc1ccccc1)NS(=O)(=O)N1CCOCC1)OCC(F)(F)F` (stereo partly specified), the “Change in BP” value in the assay on Monkey [2] is -1 mmHg; in the assay on Monkey [3] it was -2 mmHg; with Monkey [4] it was -1 mmHg. The molecule further registered an IC50 on Cathepsin D of 21.2 nM.

Regarding `CCCOC(NC(=O)[C@H](Cc1ccccc1)NS(=O)(=O)N1CCOCC1)C(=O)N[C@@H](CC1CCCCC1)C(=O)C(F)(F)C(=O)NCCN1CCOCC1` (stereo partly specified), the IC50 in assay [1] came out at 2.1 nM; against Cathepsin D it was 131 nM. For the same molecule, the “Change in BP” value is listed as -10 mmHg with Monkey [2], -9 mmHg in the assay on Monkey [3] and -10 mmHg in the assay on Monkey [4]. Besides, the Selectivity in the assay filed under Bos taurus turned out to be 65.5.

As to `C=CCSC(NC(=O)[C@H](Cc1ccccc1)NS(=O)(=O)N1CCOCC1)C(=O)N[C@@H](CC1CCCCC1)[C@@H](O)CC(=O)NCCN1CCOCC1` (stereo partly specified), the figures for the IC50 (in assay [1]; at Cathepsin D) were 1.5 nM and 10 nM, respectively. Also, the “Change in BP” value with Monkey [2] is listed as -3 mmHg; in the assay with Monkey [3], -6 mmHg; with Monkey [4], -7 mmHg. In addition, in the assay filed under Bos taurus, the Selectivity came to 6.7. In assay [1], `CC[C@H](C)CNC(=O)C[C@H](O)[C@H](CC(C)C)NC(=O)C(NC(=O)C(Cc1cccc2ccccc12)Cc1cccc2ccccc12)[S+](C)[O-]` (stereo partly specified) registered an IC50 of 615 nM.

In the case of `CC[C@H](C)CNC(=O)C[C@H](O)[C@H](CC(C)C)NC(=O)C(NC(=O)C(Cc1cccc2ccccc12)Cc1cccc2ccccc12)S(C)(=O)=O` (stereo partly specified), the IC50 in assay [1] was greater than 1000 nM.

In turn, `CC[C@H](C)CNC(=O)C[C@H](O)[C@H](CC(C)C)NC(=O)C(NC(=O)C(Cc1cccc2ccccc12)Cc1cccc2ccccc12)SC` (stereo partly specified) returned an IC50 in assay [1] of 95 nM. As to `C=CCSC(NC(=O)[C@H](Cc1ccccc1)NS(=O)(=O)N1CCOCC1)C(=O)N[C@@H](CC1CCCCC1)[C@@H](O)[C@@H](O)CC(C)C` (stereo partly specified), the figures for the IC50 (in assay [1]; against Cathepsin D) were 0.17 nM and 19.4 nM, respectively. In addition, the Selectivity in the assay listed under Bos taurus was 118. In assay [1], `CC[C@H](C)CNC(=O)C[C@H](O)[C@H](CC(C)C)NC(=O)C(NC(=O)C(Cc1cccc2ccccc12)Cc1cccc2ccccc12)OC` (stereo partly specified) yielded an IC50 of 180 nM. `CC[C@H](C)CNC(=O)C[C@H](O)[C@H](CC(C)C)NC(=O)C(NC(C)=O)NC(=O)C(Cc1cccc2ccccc12)Cc1cccc2ccccc12` (stereo partly specified): the IC50 in assay [1] was found to be 936 nM.

In assay [1], `CC[C@H](C)CNC(=O)C[C@H](O)[C@H](CC(C)C)NC(=O)C(NC(=O)C(Cc1cccc2ccccc12)Cc1cccc2ccccc12)Nc1ccccc1` (stereo partly specified) returned an IC50 of 310 nM.

At Cathepsin D, `CC(C)C[C@H](O)[C@H](O)[C@H](CC1CCCCC1)NC(=O)C(Cc1cnc[nH]1)NC(=O)[C@H](Cc1ccccc1)NS(=O)(=O)N1CCOCC1` (stereo partly specified) returned an IC50 greater than 10000 nM. Consider `CCOC(NC(=O)C(Cc1cccc2ccccc12)Cc1cccc2ccccc12)C(=O)N[C@@H](CC(C)C)[C@@H](O)CC(=O)NC[C@@H](C)CC` (stereo in doubt; 21), for which half-maximal inhibition in assay [1] (IC50) required 26 nM.

Take `C=CCN(C)C(NC(=O)[C@H](Cc1ccccc1)NC(=O)OC(C)(C)C)C(=O)N[C@@H](CC1CCCCC1)[C@@H](O)[C@@H](O)CC(C)C` (stereo partly specified): at Cathepsin D, the IC50 stood at 60.4 nM.

In assay [1], `CC[C@H](C)CNC(=O)C[C@H](O)[C@H](CC(C)C)NC(=O)C(NC(=O)C(Cc1cccc2ccccc12)Cc1cccc2ccccc12)NC(C)C` (stereo in doubt; 35) had an IC50 greater than 1000 nM. For `CCSC(NC(=O)[C@H](Cc1ccccc1)NS(=O)(=O)N1CCOCC1)C(=O)N[C@@H](CC1CCCCC1)[C@@H](O)[C@@H](O)CC(C)C` (stereo partly specified), the results for the “Change in BP” value in the assay on Monkey [2], with Monkey [3] and in the assay with Monkey [4] were -14 mmHg, -16 mmHg and -12 mmHg, respectively. For the same molecule, at Cathepsin D, 10 nM corresponded to half-maximal inhibition (IC50). In the case of `CCNC(NC(=O)C(Cc1cccc2ccccc12)Cc1cccc2ccccc12)C(=O)N[C@@H](CC(C)C)[C@@H](O)CC(=O)NC[C@@H](C)CC` (stereo in doubt; 33), the IC50 in assay [1] was greater than 1000 nM.

In assay [1], `CC[C@H](C)CNC(=O)C[C@H](O)[C@H](CC(C)C)NC(=O)C(Cc1c[nH]cn1)NC(=O)C(Cc1cccc2ccccc12)Cc1cccc2ccccc12` (stereo partly specified) came in with an IC50 of 85 nM.

Molecule `CCNC(NC(=O)C(Cc1cccc2ccccc12)Cc1cccc2ccccc12)C(=O)N[C@@H](CC(C)C)[C@@H](O)CC(=O)NC[C@@H](C)CC` (stereo in doubt; 34) came in with an IC50 in assay [1] of 210 nM. `CCOC(NC(=O)C(Cc1cccc2ccccc12)Cc1cccc2ccccc12)C(=O)N[C@@H](CC(C)C)[C@@H](O)CC(=O)NC[C@@H](C)CC` (stereo in doubt; 22) had an IC50 in assay [1] greater than 1000 nM. As for `CCCOC(NC(=O)[C@H](Cc1ccccc1)NS(=O)(=O)N1CCOCC1)C(=O)N[C@@H](CC1CCCCC1)[C@@H](O)[C@@H](O)CC(C)C` (stereo partly specified), the midpoint of inhibition against Cathepsin D, the IC50, lay at 22 nM. Consider `CC[C@H](C)CNC(=O)C[C@H](O)[C@H](CC(C)C)NC(=O)C(NC(=O)C(Cc1cccc2ccccc12)Cc1cccc2ccccc12)Sc1ccccc1` (stereo partly specified), for which inhibition in assay [1] was half-maximal at 656 nM (IC50). With `C=CCOC(NC(=O)[C@H](Cc1ccccc1)NS(=O)(=O)N1CCOCC1)C(=O)N[C@@H](CC1CCCCC1)[C@@H](O)[C@@H](O)CC(C)C` (stereo partly specified), the IC50 in assay [1] came out at 0.22 nM; against Cathepsin D it was 10.5 nM. Take `CC(C)C[C@H](O)[C@H](O)[C@H](CC1CCCCC1)NC(=O)C(NC(=O)[C@H](Cc1ccccc1)NS(=O)(=O)N1CCOCC1)Sc1cccs1` (stereo partly specified): the IC50 in assay [1] is 13 nM; against Cathepsin D, 470 nM. For the same molecule, the Selectivity in the assay listed under Bos taurus turned out to be 36.1. Turning to `CC[C@H](C)CNC(=O)C[C@H](O)[C@H](CC(C)C)NC(=O)C(NC(=O)C(Cc1cccc2ccccc12)Cc1cccc2ccccc12)NC(C)C` (stereo in doubt; 36), the IC50 in assay [1] is 500 nM.

On Cathepsin D, `CCOC(NC(=O)[C@H](Cc1ccccc1)NS(=O)(=O)N1CCOCC1)C(=O)N[C@@H](CC1CCCCC1)[C@@H](O)[C@@H](O)CC(C)C` (stereo partly specified) came in with an IC50 of 14 nM. Molecule `CC[C@H](C)CNC(=O)C[C@H](O)[C@H](CC(C)C)NC(=O)C(N)NC(=O)C(Cc1cccc2ccccc12)Cc1cccc2ccccc12` (stereo in doubt; 32) returned an IC50 in assay [1] of 1000 nM.

The molecule `CC[C@H](C)CNC(=O)C[C@H](O)[C@H](CC(C)C)NC(=O)C(NC(=O)C(Cc1cccc2ccccc12)Cc1cccc2ccccc12)Oc1ccccc1` (stereo partly specified) came in with an IC50 in assay [1] of 633 nM.

Molecule `O=C(C[C@H](O)[C@H](CC1CCCCC1)NC(=O)C(Cc1cnc[nH]1)NC(=O)[C@H](Cc1ccccc1)NS(=O)(=O)N1CCOCC1)NCCN1CCOCC1` (stereo partly specified) displayed an IC50 on Cathepsin D greater than 10000 nM. For `CCOC(NC(=O)[C@H](Cc1ccccc1)NS(=O)(=O)N1CCOCC1)C(=O)N[C@@H](CC1CCCCC1)[C@@H](O)CC(=O)NCCN1CCOCC1` (stereo partly specified), on Cathepsin D, the IC50 was greater than 10000 nM.

For `CCSC(NC(=O)[C@H](Cc1ccccc1)NC(=O)OC(C)(C)C)C(=O)N[C@@H](CC1CCCCC1)[C@@H](O)[C@@H](O)CC(C)C` (stereo partly specified), the 50% inhibitory concentration (IC50) in assay [1] turned out to be 1.4 nM; against Cathepsin D it was 28.1 nM. The Selectivity in the assay listed under Bos taurus came out at 20.1. `CCCOC(NC(=O)[C@H](Cc1ccccc1)NS(=O)(=O)N1CCOCC1)C(=O)N[C@@H](CC1CCCCC1)[C@@H](O)C(F)(F)C(=O)NCCN1CCOCC1` (stereo partly specified): the “Change in BP” value in the assay with Monkey [2] was 3 mmHg; in the assay on Monkey [3], -3 mmHg; in the assay on Monkey [4], -1 mmHg. At Cathepsin D, this molecule showed an IC50 of 699 nM.
